ChEMBL document CHEMBL3804761, “Synthesis of a stable and orally bioavailable englerin analogue” (Bioorg Med Chem Lett, 2016)

Tests used:
Type in all cases: functional
[1] = Growth inhibition of human HCC2998 cells assessed as cell growth at 10 uM incubated for 48 hrs by sulforhodamine B assay relative to control; settings: HCC 2998, 48 h, read-out: Activity
How it was run: (§1)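 Single-dose screen in the NCI 60-cell-line panel at one final concentration of 10 µM. Two-day drug exposure with a sulforhodamine B endpoint. Values are growth percent for each cell line.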

[2] = tested on: NCI-H23; test: Growth inhibition of human NCI-H23 cells assessed as cell growth at 10 uM incubated for 48 hrs by sulforhodamine B assay relative to control; settings: NCI-H23, 48 h, read-out: Activity
How it was run: (§2)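 Run in the standard NCI 60-cell-line screen. Cells were exposed to drug for two days, and the read-out was sulforhodamine B staining. Compound was tested at a single final concentration of 10 µM in every line, and results are reported as growth percent.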

[3] = Growth inhibition of human LOXIMVI cells assessed as cell growth at 10 uM incubated for 48 hrs by sulforhodamine B assay relative to control; settings: LOX IMVI, read-out: Activity; how it was run: as §1
[4] = Growth inhibition of human UACC257 cells assessed as cell growth at 10 uM incubated for 48 hrs by sulforhodamine B assay relative to control; settings: UACC-257, 48 h, read-out: Activity
How it was run: (§3)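 NCI 60-cell line standard protocol, one-dose screen: single final concentration 10 µM, 2-day drug exposure, sulforhodamine B (SRB) endpoint; read-out is growth percent relative to untreated control.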

[5] = tested on: MDA-MB-231; test: Growth inhibition of human MDA-MB-231 cells assessed as cell growth at 10 uM incubated for 48 hrs by sulforhodamine B assay relative to control; settings: MDA-MB-231, 48 h, read-out: Activity; how it was run: as §2
[6] = Growth inhibition of human SKOV3 cells assessed as cell growth at 10 uM incubated for 48 hrs by sulforhodamine B assay relative to control; settings: SK-OV-3, 48 h, read-out: Activity; how it was run: as §2
[7] = Growth inhibition of human Hs 578T cells assessed as cell growth at 10 uM incubated for 48 hrs by sulforhodamine B assay relative to control; settings: read-out: Activity
[8] = tested on: T47D; test: Growth inhibition of human T47D cells assessed as cell growth at 10 uM incubated for 48 hrs by sulforhodamine B assay relative to control; settings: read-out: Activity; how it was run: as §3
[9] = Growth inhibition of human OVCAR4 cells assessed as cell growth at 10 uM incubated for 48 hrs by sulforhodamine B assay relative to control; settings: OVCAR-4, 48 h, read-out: Activity; how it was run: as §2
[10] = tested on: KM12; test: Growth inhibition of human KM12 cells assessed as cell growth at 10 uM incubated for 48 hrs by sulforhodamine B assay relative to control; settings: KM12, 48 h, read-out: Activity; how it was run: as §2
[11] = Growth inhibition of human OVCAR5 cells assessed as cell growth at 10 uM incubated for 48 hrs by sulforhodamine B assay relative to control; settings: OVCAR-5, 48 h, read-out: Activity; how it was run: as §2
[12] = Growth inhibition of human RXF393 cells incubated for 48 hrs by sulforhodamine B assay; settings: RXF 393, 48 h
How it was run: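 Run in the NCI 60-cell-line protocol, with 2-day drug exposure and sulforhodamine B read-out. Dose-response testing used five 10-fold dilutions starting from a high concentration of 100 µM.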

[13] = tested on: Malme-3M; test: Growth inhibition of human MALME-3M cells incubated for 48 hrs by sulforhodamine B assay
How it was run: (§4)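 NCI 60-cell-line panel, standard protocol. Cells exposed to compound for two days, growth read by sulforhodamine B staining. Tested at five 10-fold dilutions, top concentration 100 µM, to give dose-response curves.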

[14] = tested on: SK-MEL-5; test: Growth inhibition of human SK-MEL-5 cells incubated for 48 hrs by sulforhodamine B assay; settings: SK-MEL-5, 48 h; how it was run: as §4
[15] = Growth inhibition of human UACC257 cells incubated for 48 hrs by sulforhodamine B assay; settings: UACC-257, 48 h
How it was run: (§5)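 Tested in the standard NCI 60-cell-line protocol with two-day drug exposure and a sulforhodamine B endpoint. Compounds were first screened at a single final concentration of 10 µM, reported as growth percent. They were then run as five 10-fold dilutions starting from a high concentration of 100 µM to give dose-response curves.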

[16] = tested on: A498; test: Growth inhibition of human A498 cells incubated for 48 hrs by sulforhodamine B assay; settings: A498, 48 h
[17] = Growth inhibition of human HOP62 cells incubated for 48 hrs by sulforhodamine B assay; settings: HOP-62, 48 h; how it was run: as §4
[18] = Growth inhibition of human PC3 cells incubated for 48 hrs by sulforhodamine B assay; settings: PC-3, 48 h; how it was run: as §4
[19] = tested on: NCI/ADR-RES; test: Growth inhibition of human NCI/ADR-RES cells incubated for 48 hrs by sulforhodamine B assay; how it was run: as §4
[20] = Growth inhibition of human LOXIMVI cells incubated for 48 hrs by sulforhodamine B assay; settings: LOX IMVI; how it was run: as §4
[21] = Growth inhibition of human HL-60(TB) cells incubated for 48 hrs by sulforhodamine B assay; settings: HL-60, 48 h; how it was run: as §4
[22] = Growth inhibition of human OVCAR4 cells incubated for 48 hrs by sulforhodamine B assay; settings: OVCAR-4, 48 h; how it was run: as §4
[23] = tested on: MDA-MB-468; test: Growth inhibition of human MDA-MB-468 cells incubated for 48 hrs by sulforhodamine B assay; settings: MDA-MB-468, 48 h; how it was run: as §4
[24] = Growth inhibition of human HOP92 cells incubated for 48 hrs by sulforhodamine B assay; settings: HOP-92, 48 h; how it was run: as §4
[25] = Growth inhibition of human HCC2998 cells incubated for 48 hrs by sulforhodamine B assay; settings: HCC 2998, 48 h; how it was run: as §4
[26] = Growth inhibition of human Caki1 cells incubated for 48 hrs by sulforhodamine B assay; settings: CAKI-1, 48 h; how it was run: as §4
[27] = Growth inhibition of human OVCAR5 cells incubated for 48 hrs by sulforhodamine B assay; settings: OVCAR-5, 48 h; how it was run: as §4
[28] = tested on: SR; test: Growth inhibition of human SR cells incubated for 48 hrs by sulforhodamine B assay; how it was run: as §5
[29] = read-out: pLC50 (the source's name) (converted)

Compound: CC(C)[C@@]12C[C@@H](NC(=O)CF)[C@@](C)(O1)[C@@H]1CC[C@@H](C)[C@H]1[C@@H]2OC(=O)/C=C/c1ccccc1
- growth at 10 µM [1]: 107%
- growth at 10 µM [2]: 102%
- growth at 10 µM [3]: 102%
- growth at 10 µM [4]: 105%
- growth at 10 µM [5]: 102%
- growth at 10 µM [6]: 91.3%
- growth at 10 µM [7]: 92.6%
- growth at 10 µM [8]: 78.4%
- growth at 10 µM [9]: 105%
- growth at 10 µM [10]: 104%
- growth at 10 µM [11]: 102%

Compound: CC(C)[C@@]12C[C@@H](NC(=O)CO)[C@@](C)(O1)[C@@H]1CC[C@@H](C)[C@H]1[C@@H]2OC(=O)c1ccc2ccccc2c1
- GI50 [12]: 6.17 µM
- CC50 [12, 29]: 49 µM
- TGI ([12]; read-out: pTGI (converted)): 20.4 µM
- GI50 [13]: 16.2 µM
- LC50 [13]: 69.2 µM
- TGI ([13]; read-out: pTGI (converted)): 33.1 µM
- growth at 10 µM [1]: 105%
- growth at 10 µM [2]: 80.2%
- GI50 [14]: 16.6 µM
- LC50 [14]: 56.2 µM
- TGI ([14]; read-out: pTGI (converted)): 30.9 µM
- GI50 [15]: 16.2 µM
- CC50 [15, 29]: 64.6 µM
- TGI ([15]; read-out: pTGI (converted)): 32.4 µM
- LC50 [16]: 29.5 µM
- GI50 ([16]; read-out: GI50): 1.62 µM
- GI50 ([16]; read-out: pGI50 (converted)): 1.62 µM
- TGI ([16]; read-out: pTGI (converted)): 6.31 µM
- GI50 [17]: 15.1 µM
- LC50 [17]: 55 µM
- TGI ([17]; read-out: pTGI (converted)): 28.8 µM
- GI50 [18]: 12 µM
- CC50 [18, 29]: 52.5 µM
- TGI ([18]; read-out: pTGI (converted)): 25.1 µM
- GI50 [19]: 11 µM
- LC50 [19]: 57.5 µM
- TGI ([19]; read-out: pTGI (converted)): 25.1 µM
- GI50 [20]: 16.2 µM
- LC50 [20]: 57.5 µM
- TGI ([20]; read-out: pTGI (converted)): 30.2 µM
- growth at 10 µM [4]: 101%
- growth at 10 µM [5]: 101%
- growth at 10 µM [6]: 96.4%
- growth at 10 µM [7]: -18.3%
- GI50 [21]: 20.4 µM
- CC50 [21, 29]: 87.1 µM
- TGI ([21]; read-out: pTGI (converted)): 41.7 µM
- growth at 10 µM [8]: 67.9%
- GI50 [22]: 16.2 µM
- LC50 (concentration killing 50% of cells) [22]: 61.7 µM
- TGI ([22]; read-out: pTGI (converted)): 31.6 µM
- GI50 [23]: 14.8 µM
- CC50 [23, 29]: 57.5 µM
- TGI ([23]; read-out: pTGI (converted)): 28.8 µM
- GI50 [24]: 9.33 µM
- LC50 [24]: 52.5 µM
- TGI ([24]; read-out: pTGI (converted)): 22.9 µM
- GI50 [25]: 15.8 µM
- LC50 [25]: 57.5 µM
- TGI ([25]; read-out: pTGI (converted)): 30.2 µM
- growth at 10 µM [9]: 82.2%
- GI50 [26]: 10 µM
- LC50 [26]: 50.1 µM
- TGI ([26]; read-out: pTGI (converted)): 22.4 µM
- growth at 10 µM [10]: 94.5%
- GI50 [27]: 15.5 µM
- LC50 [27]: 55 µM
- TGI ([27]; read-out: pTGI (converted)): 28.8 µM
- growth at 10 µM [11]: 84.5%
- GI50 [28]: 17.8 µM
- LC50 [28]: 81.3 µM
- TGI ([28]; read-out: pTGI (converted)): 38 µM
